Results published in ChEMBL document CHEMBL1123632, “Cardiotonic agents. 7. Inhibition of separated forms of cyclic nucleotide phosphodiesterase from guinea pig cardiac muscle by 4,5-dihydro-6-[4-(1H-imidazol-1-yl)phenyl]-3(2H)-pyridazinones and related compounds. Structure-activity relationships and correlation with in vivo positive inotropic …” (J Med Chem, 1987).

What was measured:
[1] = target: T1, cGMP-dependent 3',5'-cyclic phosphodiesterase (Homo sapiens, UniProt O00408); experiment: Inhibitory concentration against cAMP PDE II enzyme in guinea pig; set-up: species or system Cavia porcellus; conditions: target entry is the homologue from another species
[2] = target: T1, cGMP-dependent 3',5'-cyclic phosphodiesterase; experiment: Inhibition of cAMP PDE II enzyme in guinea pig at 1E-5M concentration; conditions: Cavia porcellus; target entry is the homologue from another species
Phosphodiesterase 1 [3] = target: T2, Phosphodiesterase 1 (Homo sapiens, UniProt P54750+Q01064+Q14123); experiment: Inhibition of cAMP PDE I enzyme in guinea pig at 1E-5M concentration; type: protein assay; conditions: Cavia porcellus; target entry is the homologue from another species
Canis familiaris = species on record: Canis familiaris; experiment: Effective dose required to increase myocardial contractility in dog.; type: functional; conditions: Canis lupus familiaris, Myocardium
How it was run: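 Anesthetized mongrel dogs (either sex): pentobarbital 35 mg/kg iv, then 5 mg kg⁻¹ h⁻¹ infusion. After 30-min control, compound in saline or dilute HCl/NaOH diluted with saline given iv over 1 min, cumulative half-log doses (typically four to six), 10–30 min apart.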

Phosphodiesterase 1 [4] = target: T2, Phosphodiesterase 1; experiment: Inhibition of cGMP PDE I enzyme in guinea pig at 1E-5M concentration; type: protein assay; conditions: Cavia porcellus; target entry is the homologue from another species
Phosphodiesterase 3 [5] = target: T3, Phosphodiesterase 3 (Homo sapiens, UniProt Q14432+Q13370); experiment: Inhibitory concentration against cAMP PDE III enzyme in guinea pig; type: protein assay, Cavia porcellus; conditions: target entry is the homologue from another species
[6] = target: T1, cGMP-dependent 3',5'-cyclic phosphodiesterase; experiment: Inhibition of cGMP PDE II enzyme in guinea pig at 1E-5M concentration; conditions: Cavia porcellus; target entry is the homologue from another species
Phosphodiesterase 3 [7] = target: T3, Phosphodiesterase 3; experiment: Inhibition of cAMP PDE III enzyme in guinea pig at 1E-5M concentration; type: protein assay; conditions: Cavia porcellus; target entry is the homologue from another species
Phosphodiesterase 1 [8] = target: T2, Phosphodiesterase 1; experiment: Inhibition of cGMP PDE I enzyme in guinea pig at 1E-4M concentration; type: protein assay; conditions: Cavia porcellus; target entry is the homologue from another species
[9] = target: T1, cGMP-dependent 3',5'-cyclic phosphodiesterase; experiment: Inhibition of cGMP PDE II enzyme in guinea pig at 1E-4M concentration; conditions: Cavia porcellus; target entry is the homologue from another species
Phosphodiesterase 1 [10] = target: T2, Phosphodiesterase 1; experiment: Inhibition of cAMP PDE I enzyme in guinea pig at 1E-4M concentration.; type: protein assay; conditions: Cavia porcellus; target entry is the homologue from another species
[11] = target: T1, cGMP-dependent 3',5'-cyclic phosphodiesterase; experiment: Inhibitory concentration against cGMP PDE II enzyme in guinea pig; set-up: species or system Cavia porcellus; conditions: target entry is the homologue from another species
Phosphodiesterase 3 [12] = target: T3, Phosphodiesterase 3; experiment: Inhibition of cAMP PDE III enzyme in guinea pig at 1E-4M concentration.; type: protein assay; conditions: Cavia porcellus; target entry is the homologue from another species
[13] = Ratio of IC50 values for PDE III and PDE II.
PDE I (Cavia porcellus) [14] = experiment: Inhibitory concentration against cAMP PDE I enzyme in guinea pig
PDE I (Cavia porcellus) [15] = experiment: Inhibitory concentration against cGMP PDE I enzyme in guinea pig
PDE II (Cavia porcellus) = experiment: Inhibition of cAMP PDE II enzyme in guinea pig at 1E-4M concentration.

T1 sequence (O00408 whole entry): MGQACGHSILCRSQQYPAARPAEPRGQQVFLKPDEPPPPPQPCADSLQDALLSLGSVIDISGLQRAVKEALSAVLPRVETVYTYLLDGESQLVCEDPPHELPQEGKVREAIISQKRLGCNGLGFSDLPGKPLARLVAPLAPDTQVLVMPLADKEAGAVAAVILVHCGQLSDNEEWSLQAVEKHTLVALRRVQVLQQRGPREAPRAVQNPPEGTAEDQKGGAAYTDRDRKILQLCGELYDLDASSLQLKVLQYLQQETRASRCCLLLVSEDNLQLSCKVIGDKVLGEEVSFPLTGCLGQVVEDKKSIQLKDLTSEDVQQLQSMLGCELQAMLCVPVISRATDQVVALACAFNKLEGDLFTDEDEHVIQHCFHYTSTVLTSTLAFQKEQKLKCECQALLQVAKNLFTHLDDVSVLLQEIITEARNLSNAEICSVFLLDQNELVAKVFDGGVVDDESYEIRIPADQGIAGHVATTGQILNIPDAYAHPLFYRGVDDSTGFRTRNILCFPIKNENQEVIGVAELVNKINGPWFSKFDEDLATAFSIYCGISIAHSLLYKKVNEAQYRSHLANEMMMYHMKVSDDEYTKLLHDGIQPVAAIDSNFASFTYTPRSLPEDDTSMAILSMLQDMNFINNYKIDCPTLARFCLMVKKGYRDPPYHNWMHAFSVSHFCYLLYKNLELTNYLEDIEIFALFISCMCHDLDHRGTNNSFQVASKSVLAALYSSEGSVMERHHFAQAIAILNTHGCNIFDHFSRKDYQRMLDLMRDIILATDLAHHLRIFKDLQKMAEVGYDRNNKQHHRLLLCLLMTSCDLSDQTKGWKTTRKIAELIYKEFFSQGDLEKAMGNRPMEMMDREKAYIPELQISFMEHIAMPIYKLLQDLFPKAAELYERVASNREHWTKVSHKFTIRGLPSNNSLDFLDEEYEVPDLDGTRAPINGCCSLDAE

SMILES | IC50 [1] [µM] | inhibition [2] [%] | inhibition (Phosphodiesterase 1 [3]) [%] | inhibition (Phosphodiesterase 1 [4]) [%] | IC50 (Phosphodiesterase 3 [5]) [µM] | inhibition [6] [%] | inhibition (Phosphodiesterase 3 [7]) [%] | inhibition (Phosphodiesterase 1 [8]) [%] | inhibition [9] [%] | inhibition (Phosphodiesterase 1 [10]) [%] | IC50 [11] [µM] | inhibition (Phosphodiesterase 3 [12]) [%] | Ratio [13] | IC50 (PDE I (Cavia porcellus) [14]) [µM] | IC50 (PDE I (Cavia porcellus) [15]) [µM] | inhibition (PDE II (Cavia porcellus)) [%] | ED50 (Canis familiaris) [mg/kg]
CN1N=C(c2ccc(-n3ccnc3)cc2)CCC1=O | 370 | 5 | 1 | 3 | 110 | 1 | 13 | 26 | 32 | 22 | 280 | 47 | 297 | > 1000 | > 1000 | 33 | 1
NC(=O)c1cc(-c2ccc(-n3ccnc3)cc2)nnc1O |  | 18 | 11 | 16 |  | 15 | 24 |  |  |  |  |  |  |  |  |  | 
Oc1ccc(-c2ccc(-n3cnc4c3CCCC4)cc2)nn1 |  |  | 30 | 27 |  |  |  | 56 |  | 52 |  |  |  |  |  |  | 
O=C1CCC(c2ccc(-n3ccnc3)cc2)=NN1Cc1ccccc1 |  | 22 | 1 | 13 |  | 18 | 47 | 33 | 70 | 39 |  | 79 |  |  |  | 70 | 
O=C1CCC(c2ccc(NC3=NCCS3)cc2)=NN1 |  | 31 | 18 | 20 |  | 33 | 58 |  |  |  |  |  |  |  |  |  | 
Cc1cc(O)nnc1-c1ccc(-n2ccnc2)cc1 |  | 4 | 0 | 4 | 50 | 8 | 26 | 14 | 39 | 24 |  | 64 |  |  |  |  | 1.1
Oc1ccc(-c2ccc(-c3ncc[nH]3)cc2)nn1 | 190 | 10 | 8 | 10 | 12 | 7 | 51 | 23 | 41 | 18 | 180 | 69 |  |  |  |  | 0.017
CC1(C)CC(=O)NN=C1c1ccc(-n2ccnc2)cc1 |  | 17 | 2 | 5 |  | 6 | 47 |  |  |  |  |  |  |  |  |  | 
Cc1cc(=O)[nH]nc1-c1ccc(-n2ccnc2)cc1 | 210 |  |  |  |  |  |  |  |  |  | 170 |  |  |  |  |  | 
O=C1CCC(c2ccc(NC3=NCCN3)cc2)=NN1 |  | 28 | 33 | 33 |  | 16 | 58 |  |  |  |  |  |  |  |  |  | 
O=C1NN=C(c2ccc(-n3ccnc3)cc2)C2CCCCC12 (configuration not stated) | 150 | 14 | 1 | 2 | 220 | 8 | 8 | 16 | 44 | 22 | 130 | 34 |  |  |  |  | 1
Cc1[nH]c(=O)c(C#N)cc1-c1ccncc1 [MILRINONE] |  |  |  |  |  |  |  |  |  |  |  |  |  |  |  |  | 0.037
O=C1CCC(c2ccc(NC3=NCCO3)cc2)=NN1 |  | 9 | 3 | 6 |  | 4 | 54 | 12 | 31 | 26 |  | 68 |  |  |  | 36 | 
CC(=O)OCCN1N=C(c2ccc(-n3ccnc3)cc2)CCC1=O |  | 23 | 1 | 5 |  | 11 | 16 |  |  |  |  |  |  |  |  |  | 
CCc1nc(C)c(Br)n1-c1ccc(-c2ccc(O)nn2)cc1 |  |  | 20 |  |  |  |  |  |  | 64 |  |  |  |  |  |  | 
CCC1CC(=O)NN=C1c1ccc(-n2ccnc2)cc1 (configuration not stated) | 100 | 5 | 1 | 1 | 74 | 13 | 18 | 8 | 40 | 2 | 71 | 54 | 740 | > 1000 | > 1000 | 35 | 1
Cn1nc(-c2ccc(-n3ccnc3)cc2)ccc1=O |  | 16 | 1 | 9 |  | 12 | 20 |  |  |  |  |  |  |  |  |  | 
CC1(C)CC(c2ccc(-n3ccnc3)cc2)=NNC1=O |  | 22 | 7 | 2 |  | 13 | 27 |  |  |  |  |  |  |  |  |  | 
NNC(=O)c1cc(-c2ccc(-n3ccnc3)cc2)nnc1O |  | 20 | 6 | 4 |  | 12 | 21 |  |  |  |  |  |  |  |  |  | 

Continued, in another order:

IC50 [1] [µM] | inhibition [2] [%] | inhibition (Phosphodiesterase 1 [3]) [%] | inhibition (Phosphodiesterase 1 [4]) [%] | IC50 (Phosphodiesterase 3 [5]) [µM] | inhibition [6] [%] | inhibition (Phosphodiesterase 3 [7]) [%] | inhibition (Phosphodiesterase 1 [8]) [%] | inhibition [9] [%] | inhibition (Phosphodiesterase 1 [10]) [%] | IC50 [11] [µM] | inhibition (Phosphodiesterase 3 [12]) [%] | Ratio [13] | IC50 (PDE I (Cavia porcellus) [14]) [µM] | IC50 (PDE I (Cavia porcellus) [15]) [µM] | inhibition (PDE II (Cavia porcellus)) [%] | SMILES | ED50 (Canis familiaris) [mg/kg]
170 | 14 | 9 | 7 | 3.5 | 9 | 59 | 53 | 44 | 51 | 92 | 76 |  |  |  |  | CCc1nc(C)cn1-c1ccc(C2=NNC(=O)CC2)cc1 | 0.1
 | 20 | 0 | 13 |  | 21 | 68 |  |  |  |  |  |  |  |  |  | O=C1CCC(c2ccc(-n3cccc3)cc2)=NN1 | 
49 | 20 | 8 | 7 | 1.1 | 22 | 60 | 37 | 69 | 38 | 39 | 87 |  |  |  |  | O=C1CCC(c2ccc(-n3cnc4c3CCCC4)cc2)=NN1 | 0.064
 | 25 | 29 | 20 |  | 21 | 70 |  |  |  |  |  |  |  |  |  | O=C1CCC(c2ccc(-n3cnnc3)cc2)=NN1 | 
 | 23 | 7 | 2 |  | 23 | 58 |  |  |  |  |  |  |  |  |  | Cc1csc(Nc2ccc(C3=NNC(=O)CC3)cc2)n1 | 
480 | 6 | 1 |  | 4.1 | 5 | 59 | 9 | 23 | 9 | 350 | 68 |  |  |  |  | O=C1CCC(c2ccc(-n3cnc(CO)c3)cc2)=NN1 | 0.034
 | 37 | 21 | 20 |  | 29 | 86 |  |  |  |  |  |  |  |  |  | O=C1CCC(c2ccc(-c3nn[nH]n3)cc2)=NN1 | 
 | 10 | 7 | 13 |  | 12 | 57 |  |  |  |  |  |  |  |  |  | CSc1nccn1-c1ccc(C2=NNC(=O)CC2)cc1 | 
 | 27 | 12 | 15 |  | 27 |  |  |  |  |  |  |  |  |  |  | O=C1CCC(c2ccc(-n3cccn3)cc2)=NN1 | 
